Measured values reported in ChEMBL document CHEMBL1123470, “N-substituent modulation of opiate agonist/antagonist activity in resolved 3-methyl-3-(m-hydroxyphenyl)piperidines” (J Med Chem, 1986).
Where a name gives a salt, the structure may show the parent alone. Calls of active or inactive are those of the source. No cut-off for these calls is given here.

Experiments:
[1] = biological target: T1, Delta-type opioid receptor (Rattus norvegicus, UniProt P33533); test: Affinity against the Opioid receptor delta 1
Mus musculus [2] = test: Compound was tested for analgesic activity in mouse using mouse writhing test following subcutaneous administration; assay type: functional
Mus musculus [3] = test: Analgesic antagonistic activity in mice using morphine(56.07 umol/kg) induced Straub-tail test after sc administration; assay type: functional
In short: (§1)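 Mice got the test substance, N-allylnormorphine reference, or diluent sc, then immediately 56.07 µmol/kg morphine sulfate sc. The number of mice showing a Straub-tail reaction (tail raised above 45°) was recorded 15–25 min after treatment.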

Mus musculus [4] = test: Compound was tested for analgesic activity in mouse using mouse writhing test after sc administration of compound; assay type: functional
Mus musculus [5] = test: Compound was tested for narcotic antagonist potency using tail flick test in mouse after sc administration of compound; assay type: functional
Mus musculus [6] = test: Compound was tested for analgesic potency using writhing test in mouse after sc administration of compound; assay type: functional
Mu-type opioid receptor [7] = biological target: T2, Mu-type opioid receptor (Rattus norvegicus, UniProt P33535); test: Mu2 opioid receptor affinity against the receptor site model site 2 (mu2) by using the curve-fitting program LIGAND
[8] = biological target: Kappa-type opioid receptor (Rattus norvegicus, UniProt P34975); test: Opioid receptor affinity against Opioid receptor kappa 1 by using the curve-fitting program LIGAND
[9] = biological target: T1, Delta-type opioid receptor; test: Opioid receptor affinity against the Opioid receptor delta 1 by using the curve-fitting program LIGAND
Mu-type opioid receptor [10] = biological target: T2, Mu-type opioid receptor; test: (§2) Opioid receptor mu 1 affinity against the receptor site model site 1 (mu1) by using the curve-fitting program LIGAND
In short: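 Rat whole-brain homogenate, preincubated 37 °C 1 h, resuspended in Tris pH 7.7 (with 100 mM NaCl when appropriate) at 6.7 mg tissue/mL. […] Triplicate tubes, 25 °C 45 min, then filtration. Self- and cross-competition data were fitted together by multisite LIGAND analysis for site affinities. Values are averages of at least two experiments.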

Opioid receptor = Opioid receptor (Rattus norvegicus, UniProt P33533+P34975+P33535); test: Opioid receptor affinity against the receptor site model site 5 by using the curve-fitting program LIGAND; assay type: protein assay
Mu-type opioid receptor [11] = biological target: T2, Mu-type opioid receptor; test: as §2; remark: listed apart in the source
Mus musculus [12] = test: Compound was tested for narcotic antagonist potency using tail flick test in mouse after sc administration of compound; no significant antagonist activity up to dose of 240-300 umol/kg.; assay type: functional, organism-based
Mus musculus [13] = test: Compound was tested for narcotic antagonist potency using tail flick test in mouse after sc administration of compound; No significant antagonist activity up to dose of 240-300 umol/kg.; assay type: functional, organism-based
Mus musculus [14] = test: Analgesic antagonistic activity in mice using morphine(56.07 umol/kg) induced Straub-tail test after sc administration; No antagonist activity up to 846 umol/ kg; assay type: functional, organism-based; in short: as §1
Mus musculus [15] = test: Compound was tested for narcotic antagonist potency using tail flick test in mouse following subcutaneous administration; assay type: functional; details: sc
[16] = Mus musculus, sc, read-out: ED50

Sequence of Kappa-type opioid receptor (P34975 whole entry): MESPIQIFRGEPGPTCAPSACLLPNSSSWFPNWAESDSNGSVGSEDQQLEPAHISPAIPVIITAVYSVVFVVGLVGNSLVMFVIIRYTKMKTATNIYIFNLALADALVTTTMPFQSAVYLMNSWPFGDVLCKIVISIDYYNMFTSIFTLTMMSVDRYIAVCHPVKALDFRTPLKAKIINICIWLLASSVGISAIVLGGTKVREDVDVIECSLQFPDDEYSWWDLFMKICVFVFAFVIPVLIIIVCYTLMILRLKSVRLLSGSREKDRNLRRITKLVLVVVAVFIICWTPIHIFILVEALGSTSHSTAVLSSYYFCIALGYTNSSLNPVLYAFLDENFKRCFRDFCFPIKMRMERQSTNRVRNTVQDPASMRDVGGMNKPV
T1 sequence (P33533 whole entry): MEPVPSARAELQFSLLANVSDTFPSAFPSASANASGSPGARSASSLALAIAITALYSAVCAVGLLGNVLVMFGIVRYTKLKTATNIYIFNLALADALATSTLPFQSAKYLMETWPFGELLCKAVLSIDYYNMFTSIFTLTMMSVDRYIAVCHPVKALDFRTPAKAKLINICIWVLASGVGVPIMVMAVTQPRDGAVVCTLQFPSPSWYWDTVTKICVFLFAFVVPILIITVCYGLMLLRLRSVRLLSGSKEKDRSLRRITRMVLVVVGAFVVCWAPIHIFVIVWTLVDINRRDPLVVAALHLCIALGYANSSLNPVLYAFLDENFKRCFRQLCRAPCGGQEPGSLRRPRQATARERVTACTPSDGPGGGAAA
T2 sequence (P33535 whole entry): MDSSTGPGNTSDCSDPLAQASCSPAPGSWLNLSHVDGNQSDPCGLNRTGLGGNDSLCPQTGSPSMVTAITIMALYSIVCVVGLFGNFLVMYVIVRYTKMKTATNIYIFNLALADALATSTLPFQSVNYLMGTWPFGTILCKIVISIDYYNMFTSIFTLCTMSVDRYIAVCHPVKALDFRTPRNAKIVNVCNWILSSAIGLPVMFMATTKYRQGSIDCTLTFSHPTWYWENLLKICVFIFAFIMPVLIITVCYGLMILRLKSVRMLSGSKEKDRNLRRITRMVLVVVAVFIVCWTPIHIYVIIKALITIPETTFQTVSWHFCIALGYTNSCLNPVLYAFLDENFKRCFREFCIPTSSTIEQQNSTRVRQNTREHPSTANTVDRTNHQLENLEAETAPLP

Structure (SMILES): CCC1C2C(=O)c3ccc(O)cc3C1(C)CCN2CC1CC1 (stereo unspecified)
- Kd [1]: 14 nM

Structure (SMILES): CN1CC[C@]23c4c5ccc(O)c4O[C@H]2[C@@H](O)C=C[C@H]3[C@H]1C5
- ED50 (Mus musculus [2]; [16]): 0.81 µmol/kg

Structure (SMILES): CC1(c2cccc(O)c2)CCCN(CCc2ccccc2)C1 (racemic)
- AD50 (Mus musculus [3]): 33.94 µM/kg
- ED50 (Mus musculus [4]): 14.1 µmol/kg

Structure (SMILES): C=CCN1CCCC(C)(c2cccc(O)c2)C1 (racemic)
- AD50 (Mus musculus [3]): 38.83 µM/kg
- ED50 (Mus musculus [4]): 418 µmol/kg

Structure (SMILES): Br.CN1CCCC(C)(c2cccc(O)c2)C1 (racemic)
- AD50 (Mus musculus [3]): 18.17 µM/kg
- ED50 (Mus musculus [4]): 26.9 µmol/kg

Structure (SMILES): CC1(c2cccc(O)c2)CCCN(CC2CC2)C1 (racemic)
- AD50 (Mus musculus [3]): 7.5 µM/kg
- ED50 (Mus musculus [4]): 83.5 µmol/kg

Structure (SMILES): C=CCN1CCCC(C)(c2cccc(O)c2)C1 (single isomer, unassigned; (+))
- ED50 (Mus musculus [5]): 112 µmol/kg
- ED50 (Mus musculus [6]): 160.94 µM/kg
- Kd (Mu-type opioid receptor [7]): 370 nM
- Kd [8]: 137 nM
- Kd [9]: 4000 nM
- Kd (Mu-type opioid receptor [10]): 100 nM
- Kd (Opioid receptor): 3700 nM

Structure (SMILES): CC1(c2cccc(O)c2)CCCN(CC2CC2)C1 (single isomer, unassigned; (+))
- ED50 (Mus musculus [5]): 139 µmol/kg

Structure (SMILES): CC1(c2cccc(O)c2)CCCN(CCc2ccccc2)C1 (single isomer, unassigned; (-)) [listing 1 of 2 here]
- ED50 (Mus musculus [6]): 18.38 µM/kg
- Kd (Mu-type opioid receptor [7]): 130 nM
- Kd [8]: 625 nM
- Kd [9]: 2170 nM
- Kd (Opioid receptor): 1390 nM
- Kd (Mu-type opioid receptor [11]): 13 nM

Structure (SMILES): C=CCN1CCCC(C)(c2cccc(O)c2)C1 (single isomer, unassigned; (-)) [listing 1 of 2 here]
- ED50 (Mus musculus [6]): 14.34 µM/kg
- Kd (Mu-type opioid receptor [7]): 110 nM
- Kd [8]: 370 nM
- Kd [9]: 4000 nM
- Kd (Opioid receptor): 1720 nM
- Kd (Mu-type opioid receptor [11]): 24 nM

Structure (SMILES): CC1(c2cccc(O)c2)CCCN(CC2CC2)C1 (single isomer, unassigned; (-)) [listing 1 of 2 here]
- ED50 (Mus musculus [6]; [16]): 12.2 µmol/kg

Structure (SMILES): C=CCN1CCCC(C)(c2cccc(O)c2)C1 (single isomer, unassigned; (-)) [listing 2 of 2 here]
- ED50 (Mus musculus [12]): inactive

Structure (SMILES): CC1(c2cccc(O)c2)CCCN(CC2CC2)C1 (single isomer, unassigned; (-)) [listing 2 of 2 here]
- ED50 (Mus musculus [12]): inactive

Structure (SMILES): CC1(c2cccc(O)c2)CCCN(CCc2ccccc2)C1 (single isomer, unassigned; (-)) [listing 2 of 2 here]
- ED50 (Mus musculus [12]): inactive

Structure (SMILES): CN1CCCC(C)(c2cccc(O)c2)C1 (stereo in doubt; (+)-7a)
- ED50 (Mus musculus [5]): 101 µmol/kg
- ED50 (Mus musculus [6]): 41.36 µM/kg
- Kd (Mu-type opioid receptor [7]): 1000 nM
- Kd [8]: 714 nM
- Kd [9]: 15900 nM
- Kd (Opioid receptor): 19200 nM
- Kd (Mu-type opioid receptor [11]): 132 nM

Structure (SMILES): CC1(c2cccc(O)c2)CCCN(CCc2ccccc2)C1 (stereo in doubt; (+)-7d)
- ED50 (Mus musculus [5]): 13.1 µmol/kg
- ED50 (Mus musculus [6]; [16]): 11.5 µmol/kg
- Kd (Mu-type opioid receptor [7]): 6.2 nM
- Kd [8]: 179 nM
- Kd [9]: 588 nM
- Kd (Opioid receptor): 26300 nM
- Kd (Mu-type opioid receptor [11]): 5 nM

Structure (SMILES): CN1CCCC(C)(c2cccc(O)c2)C1 (stereo in doubt; (-)-7a) [listing 1 of 2 here]
- ED50 (Mus musculus [6]; [16]): 25.7 µmol/kg
- Kd (Mu-type opioid receptor [7]): 1170 nM
- Kd [8]: 625 nM
- Kd [9]: 30000 nM
- Kd (Mu-type opioid receptor [10]): 114 nM
- Kd (Opioid receptor): 8330 nM

Structure (SMILES): CN1CCCC(C)(c2cccc(O)c2)C1 (stereo in doubt; (-)-7a) [listing 2 of 2 here]
- ED50 (Mus musculus [13]): inactive

Structure (SMILES): CCOC(=O)C1(c2ccccc2)CCN(C)CC1 [MEPERIDINE HYDROCHLORIDE]
- AD50 (Mus musculus [14]): inactive
- ED50 (Mus musculus [4]): 20.2 µmol/kg

Structure (SMILES): C=CCN1CC[C@]23c4c5ccc(O)c4O[C@H]2[C@@H](O)C=C[C@H]3[C@H]1C5.Cl [NALORPHINE HYDROCHLORIDE]
- AD50 (Mus musculus [3]): 0.71 µM/kg
- ED50 (Mus musculus [2]; [16]): 1.4 µmol/kg

Structure (SMILES): C=CCN1CC[C@]23c4c5ccc(O)c4O[C@H]2[C@@H](O)C=C[C@H]3[C@H]1C5 [NALORPHINE]
- ED50 (Mus musculus [15]): 2.04 µmol/kg
- ED50 (Mus musculus [2]): 1.4 µM/kg
